Assay results of several laboratories.
pIC50: −log10 of the molar value.
Organism: Plasmodium falciparum
Read-out: parasite growth

COC1=CC(c2ccco2)=NC1=Cc1ccc(CCCCCCCCCC(C)O)[nH]1 (stereo not shown)  pIC50 (DD2; drug-resistant strain, blood stage): < 5.60
CCCCCCCCCCOc1cc2c(O)c(C(=O)OCC)cnc2cc1OCC  pIC50 (SYBR Green; 3D7; blood stage): > 8.24
CCN(CC)CCCC(C)Nc1ccnc2cc(Cl)ccc12 (stereo not shown)  pIC50 (3D7; blood stage): 7.96
FC(F)(F)c1ccc2c(c1)nc(N1CCNCC1)n2Cc1ccccc1  pIC50 (K1; drug-resistant strain, blood stage): 6.38
COC1=CC(c2ccc[nH]2)=NC1=Cc1ccc(CCCCCCCCCCCO)[nH]1  pIC50 (DD2; drug-resistant strain, blood stage): 7.44
CCN(CC)CCCC(C)Nc1ccnc2cc(Cl)ccc12 (stereo not shown)  IC50 (W2; 72 h, drug-resistant strain, blood stage): 0.155 µg/mL
COC1=CC(c2ccc[nH]2)=NC1=Cc1ccc(CCCCCCCCCCO)[nH]1  pIC50 (DD2; drug-resistant strain, blood stage): 7.10
Clc1ccc2c(N3CCN(CCCN4CCN(c5ccnc6cc(Cl)ccc56)CC4)CC3)ccnc2c1  pIC50 (3D7; blood stage): 8.36
CC(C)(C)C(O)C(Oc1ccc(-c2ccccc2)cc1)n1cncn1 (stereo not shown)  pIC50 (SYBR Green; blood stage): 5.06
COc1cc(CO)c(-c2ccc3c(c2O)[C@@H](C)N[C@H](C)C3)c2cccc(O)c12  pIC50 (SYBR Green; W2; drug-resistant strain, blood stage): 6.52
CCN(CC)CCCC(C)Nc1ccnc2cc(Cl)ccc12 (stereo not shown)  IC50 (D6; blood stage): 0.02 µg/mL
COC1=CC(c2cccn2C)=NC1=Cc1ccc(CCCCCCCCCC(C)O)[nH]1 (stereo not shown)  pIC50 (7G8; drug-resistant strain, blood stage): 6.00
NCCNc1nc2cc(Cl)ccc2n1Cc1ccccc1  pIC50 (K1; drug-resistant strain, blood stage): 6.47
CCN(CC)CCCC(C)Nc1ccnc2cc(Cl)ccc12 (stereo not shown)  pIC50 (DD2; drug-resistant strain, blood stage): 6.99
Brc1ccc2c(c1)nc(N1CCNCC1)n2Cc1ccccc1  pIC50 (K1; drug-resistant strain, blood stage): 7.19
O=C(Nc1ccc(F)cc1C(=O)O)c1ccc(-c2ccccc2)cc1  pIC50 (resazurin; NF54; 48 h, gametocyte): 8.03
